What was measured:
dengue virus type 1 = assay: Antiviral activity against DENV1 infected in human Huh7 cells; type: functional, organism-based; conditions: Huh-7
Method in brief: (§1)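 Huh7 cells stably carrying a DENV replicon (serotype 1, 2, 3 or 4) with Renilla luciferase and neomycin-resistance genes. Seeded at 10k/well, incubated overnight at 37 °C in 5% CO₂, then given 2-fold serial compound dilutions in duplicate. After 48 h, luciferase was read with EnduRen live-cell substrate. EC50 came from four-parameter logistic fits of dose-response curves.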

dengue virus type 2 = assay: Antiviral activity against DENV2 infected in human Huh7 cells; type: functional, organism-based; conditions: Huh-7; method in brief: as §1
dengue virus type 3 = assay: Antiviral activity against DENV3 infected in human Huh7 cells; type: functional, organism-based; conditions: Huh-7; method in brief: as §1
dengue virus type 4 = assay: Antiviral activity against DENV4 infected in human Huh7 cells; type: functional, organism-based; conditions: Huh-7; method in brief: as §1
Huh-7 = assay: Cytotoxicity against human HuH7 cells infected with DENV2 assessed as reduction in cell viability; type: cell-based
Method in brief: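 Cytotoxicity was read in Huh7 cells stably carrying the DENV-2 Renilla luciferase replicon. Cells were seeded at 10k/well, incubated overnight at 37 °C in 5% CO₂, then given 2-fold serial compound dilutions in duplicate for 48 h. After the live-cell luciferase read, CellTiter-Glo was added to the same wells to measure viability.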

Row | EC50 (dengue virus type 1) [nM] | EC50 (dengue virus type 2) [nM] | EC50 (dengue virus type 3) [nM] | EC50 (dengue virus type 4) [µM] | SMILES | CC50 (Huh-7) [µM]
1 | 2400 | 110 | 6 | > 10 | O=C1CC2(C(=O)Nc3ccc(Cl)cc32)c2cnn(Cc3ccc(Cl)cc3)c2N1 (stereo not drawn) | > 10
2 |  | 3200 |  |  | NC(=O)C1C(=O)Nc2c(cnn2Cc2ccc(Cl)cc2)C12C(=O)Nc1ccc(Cl)cc12 (stereo not drawn) | 50
3 | 2500 | 1800 | 25 | > 5 | Cc1nn(Cc2ccc(Cl)cc2)c2c1C1(CC(=O)N2)C(=O)Nc2ccc(Cl)cc21 (stereo not drawn) | > 10
4 |  | 4400 |  |  | O=C1CC2(C(=O)Nc3ccc(Cl)cc32)c2cn(Cc3ccc(Cl)cc3)nc2N1 (stereo not drawn) | > 10
5 |  | 1900 |  |  | O=C1CC2(C(=O)Nc3ccc(Cl)cc32)c2c(C3CC3)nn(Cc3ccc(Cl)cc3)c2N1 (stereo not drawn) | > 10
6 |  | 4200 |  |  | O=C1CC2(C(=O)Nc3ccc(Cl)cc32)c2cnn(Cc3ccc(F)cc3)c2N1 (stereo not drawn) | 
7 | 1800 | 50 | 19 | > 5 | O=C1CC2(C(=O)Nc3ccc(Cl)cc32)c2cnn(Cc3ccc(Cl)c(F)c3)c2N1 (stereo not drawn) | > 10
8 | 1800 | 62 | > 5000 | > 5 | O=C1CC2(C(=O)Nc3ccc(Cl)cc32)c2cnn(Cc3ccc(Cl)c(Cl)c3)c2N1 (stereo not drawn) | > 10
9 |  | > 5000 |  |  | COC(=O)c1ccc(Cn2ncc3c2NC(=O)CC32C(=O)Nc3ccc(Cl)cc32)cc1 (stereo not drawn) | 
10 |  | > 5000 |  |  | N#Cc1ccc(Cn2ncc3c2NC(=O)CC32C(=O)Nc3ccc(Cl)cc32)cc1 (stereo not drawn) | 
11 |  | 8600 |  |  | N#CC1C(=O)Nc2c(cnn2Cc2ccc(Cl)cc2)C12C(=O)Nc1ccc(Cl)cc12 (stereo not drawn) | 50
12 |  | 1100 |  |  | O=C1CC2(C(=O)Nc3ccc(Cl)cc32)c2cn(Cc3ccc(Cl)c(Cl)c3)nc2N1 (stereo not drawn) | > 10
13 |  | > 5000 |  |  | N#Cc1cn(Cc2ccc(Cl)cc2)c2c1C1(CC(=O)N2)C(=O)Nc2ccc(Cl)cc21 (stereo not drawn) | 
14 | 2300 | 140 | 390 | > 5 | O=C1CC2(C(=O)Nc3ccc(Cl)cc32)c2cnn(Cc3ccc(Cl)cc3F)c2N1 (stereo not drawn) | > 10
15 |  | > 5000 |  |  | O=C1CC2(C(=O)Nc3ccc(Cl)cc32)c2cnn(Cc3ccc(C(=O)O)cc3)c2N1 (stereo not drawn) | 
16 |  | > 5000 |  |  | CS(=O)(=O)c1ccc(Cn2ncc3c2NC(=O)CC32C(=O)Nc3ccc(Cl)cc32)cc1 (stereo not drawn) | 

Row | SMILES | EC50 (dengue virus type 1) [nM] | EC50 (dengue virus type 2) [nM] | EC50 (dengue virus type 3) [nM] | EC50 (dengue virus type 4) [µM] | CC50 (Huh-7) [µM]
17 | CC(=O)C1C(=O)Nc2c(cnn2Cc2ccc(Cl)cc2)C12C(=O)Nc1ccc(Cl)cc12 (stereo not drawn) |  | > 10000 |  |  | > 20
18 | O=C1CC2(C(=O)Nc3ccc(Cl)cc32)c2cnn(Cc3ccc(C(F)(F)F)cc3C(F)(F)F)c2N1 (stereo not drawn) | 1600 | 38 | 17 | > 5 | > 10
